Data published in publication PMC4079330 (Journal of Medicinal Chemistry, 2014).

Experiments:
Format in all cases: cell-based
[1] = test system: NF-κB activation through TLR3 in HEK 293T cells; experiment: SEAP reporter assay, Poly I:C; settings: 2.5 μg/mL Poly I:C, concentrations up to 100 μM
[2] = test system: NF-κB signaling through tumor necrosis factor receptor (TNFR) in HEK 293T cells; experiment: SEAP reporter assay, TNF-α; settings: 50 ng/mL TNF-α
[3] = test system: iNOS (NOS2) mRNA in RAW 264.7 cells; experiment: Quantitative RT-PCR of iNOS mRNA, LPS; settings: 20 ng/mL LPS, 20 h, maximal decrease over tested concentrations
Method in brief: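 Quantitative real-time PCR for iNOS mRNA in RAW 264.7 cells co-incubated with 20 ng/mL LPS and a range of test compound concentrations for 20 h. Values expressed as fold change, with ligand-induced cells set to 1. Three biological replicates, each in technical duplicate, were averaged, with standard deviation as error.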

[4] = test system: NF-κB activation through TLR4 in HEK 293T cells; experiment: SEAP reporter assay, LPS; settings: 20 ng/mL LPS, concentrations up to 100 μM
TNF-α in RAW 264.7 cells = experiment: TNF-α ELISA; settings: supernatant from nitric oxide plates
[5] = test system: iNOS protein in RAW 264.7 cells; experiment: Western blot of iNOS protein; settings: 20 ng/mL LPS, normalized to GAPDH
RAW 264.7 cells = experiment: WST1 cell viability assay; settings: concentrations up to 100 μM
Method in brief: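 Viability was read at every concentration tested in the NO assay, in RAW 264.7 cells given 20 ng/mL LPS plus a range of test compound concentrations. LC50 was taken as the concentration giving 50% cell viability. Test compound purity was above 95% by 1H NMR.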

In the case of `CC(C)(C)OC(=O)N(Cc1ccco1)C(=O)c1ccc(CN2C(=O)c3ccccc3S2(=O)=O)cc1` [compound 103, tert-butyl N-(furan-2-ylmethyl)-N-{4-[(1,1,3-trioxo-2,3-dihydro-1λ^6,2-benzothiazol-2-yl)methyl]benzoyl}carbamate], the “NF-κB activation (SEAP)” value [1] is reported as “did not down-regulate NF-κB activation”, the “NF-κB signaling (SEAP)” value [2] is reported as “unaffected” and the “decrease of iNOS mRNA” value [3] is reported as “up to 67%”. For the same compound, the “NF-κB activation (SEAP)” value [4] was “did not down-regulate NF-κB activation”, the TNF-α cytokine levels (TNF-α in RAW 264.7 cells) was “no change in TNF-α cytokine levels” and the iNOS protein expression [5] was “reduces iNOS protein expression in a dose-dependent fashion”. The cytotoxicity (RAW 264.7 cells) was “no cytotoxicity”.
